# Assay results: paper PMC6634314 (Cell chemical biology, 2019)
# Assays:
# WEE1 = test: MIB washout assay; assay type: binding, Human; conditions: H23 cells, 1 μM 4h, MIB pulldown ratio SM1-71/SM1-71-R
# CSNK1A1 = test: MIB washout assay; assay type: binding, Human; conditions: H23 cells, 1 μM 4h, MIB pulldown ratio SM1-71/SM1-71-R
# PRKDC = test: MIB washout assay; assay type: binding, Human; conditions: H23 cells, 1 μM 4h, MIB pulldown ratio SM1-71/SM1-71-R
# DDR1 = test: MIB washout assay; assay type: binding, Human; conditions: H23 cells, 1 μM 4h, MIB pulldown ratio SM1-71/SM1-71-R
# PKMYT1 = test: MIB washout assay; assay type: binding, Human; conditions: H23 cells, 1 μM 4h, MIB pulldown ratio SM1-71/SM1-71-R
# MAP3K1 = test: MIB washout assay; assay type: binding, Human; conditions: H23 cells, 1 μM 4h, 0h post-washout, MIB pulldown ratio SM1-71/SM1-71-R
# TK2 = test: MIB washout assay; assay type: binding, Human; conditions: H23 cells, 1 μM 4h, MIB pulldown ratio SM1-71/SM1-71-R
# EPHA2 = test: MIB washout assay; assay type: binding, Human; conditions: H23 cells, 1 μM 4h, MIB pulldown ratio SM1-71/SM1-71-R
# CDK13 = conditions: H23 cells, 1 μM 4h, MIB pulldown ratio SM1-71/SM1-71-R
# MAPK3 = test: MIB washout assay; assay type: binding, Human; conditions: H23 cells, 1 μM 4h, MIB pulldown ratio SM1-71/SM1-71-R
# MAP2K6 = MAP2K6 (Homo sapiens, UniProt P52564); test: mass shift assay; assay type: binding; conditions: incubated 4 and 24h
# Sequence of MAP2K6 (P52564 whole entry, species assumed): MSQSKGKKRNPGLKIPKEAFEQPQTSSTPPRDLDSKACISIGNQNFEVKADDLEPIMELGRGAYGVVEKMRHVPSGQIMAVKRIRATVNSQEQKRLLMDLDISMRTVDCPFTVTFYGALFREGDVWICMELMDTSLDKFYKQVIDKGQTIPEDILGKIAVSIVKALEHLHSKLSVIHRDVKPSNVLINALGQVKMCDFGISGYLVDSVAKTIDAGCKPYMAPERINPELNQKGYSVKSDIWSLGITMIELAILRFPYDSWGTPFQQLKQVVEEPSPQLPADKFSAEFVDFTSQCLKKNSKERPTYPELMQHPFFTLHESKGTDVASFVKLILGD
# How it was run: (§1)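 Kinase protein at 0.12 mM in 10 mM HEPES pH 7.5, 500 mM NaCl, incubated with 0.2 mM test compound at 4°C for 4 h and 24 h. Samples were diluted in 0.1% formic acid and desalted on a C3 pre-column. ESI-TOF was run in positive mode at 120 V, and intact mass was obtained by deconvolution to detect the adduct.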
# [1] = system: H23-KRAS^G12C non-small cell lung cancer (NSCLC) cell line; test: proliferation assay; assay type: cell-based, Human
# How it was run: (§2)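 NSCLC lines were mycoplasma-tested and treated with various concentrations of test compound for 72 h. Cell viability was then measured by CellTiter-Glo luminescence.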
# IGF1R = test: MIB washout assay; assay type: binding, Human; conditions: H23 cells, 1 μM 4h, MIB pulldown ratio SM1-71/SM1-71-R
# Calu-6-KRAS^Q61K = test: proliferation assay; assay type: cell-based, Human; conditions: Calu-6-KRAS^Q61K cells (Fig. S2)
# How it was run: as §2
# AGK = test: MIB washout assay; assay type: binding, Human; conditions: H23 cells, 1 μM 4h, MIB pulldown ratio SM1-71/SM1-71-R
# BMP2K = BMP2K (Homo sapiens, UniProt Q9NSY1); test: MIB dose-dependent kinase inhibition assay; assay type: binding; conditions: read-out: IC50 in the MIB assay, H23 cell lysate, overnight 4°C
# Sequence of BMP2K (Q9NSY1 whole entry): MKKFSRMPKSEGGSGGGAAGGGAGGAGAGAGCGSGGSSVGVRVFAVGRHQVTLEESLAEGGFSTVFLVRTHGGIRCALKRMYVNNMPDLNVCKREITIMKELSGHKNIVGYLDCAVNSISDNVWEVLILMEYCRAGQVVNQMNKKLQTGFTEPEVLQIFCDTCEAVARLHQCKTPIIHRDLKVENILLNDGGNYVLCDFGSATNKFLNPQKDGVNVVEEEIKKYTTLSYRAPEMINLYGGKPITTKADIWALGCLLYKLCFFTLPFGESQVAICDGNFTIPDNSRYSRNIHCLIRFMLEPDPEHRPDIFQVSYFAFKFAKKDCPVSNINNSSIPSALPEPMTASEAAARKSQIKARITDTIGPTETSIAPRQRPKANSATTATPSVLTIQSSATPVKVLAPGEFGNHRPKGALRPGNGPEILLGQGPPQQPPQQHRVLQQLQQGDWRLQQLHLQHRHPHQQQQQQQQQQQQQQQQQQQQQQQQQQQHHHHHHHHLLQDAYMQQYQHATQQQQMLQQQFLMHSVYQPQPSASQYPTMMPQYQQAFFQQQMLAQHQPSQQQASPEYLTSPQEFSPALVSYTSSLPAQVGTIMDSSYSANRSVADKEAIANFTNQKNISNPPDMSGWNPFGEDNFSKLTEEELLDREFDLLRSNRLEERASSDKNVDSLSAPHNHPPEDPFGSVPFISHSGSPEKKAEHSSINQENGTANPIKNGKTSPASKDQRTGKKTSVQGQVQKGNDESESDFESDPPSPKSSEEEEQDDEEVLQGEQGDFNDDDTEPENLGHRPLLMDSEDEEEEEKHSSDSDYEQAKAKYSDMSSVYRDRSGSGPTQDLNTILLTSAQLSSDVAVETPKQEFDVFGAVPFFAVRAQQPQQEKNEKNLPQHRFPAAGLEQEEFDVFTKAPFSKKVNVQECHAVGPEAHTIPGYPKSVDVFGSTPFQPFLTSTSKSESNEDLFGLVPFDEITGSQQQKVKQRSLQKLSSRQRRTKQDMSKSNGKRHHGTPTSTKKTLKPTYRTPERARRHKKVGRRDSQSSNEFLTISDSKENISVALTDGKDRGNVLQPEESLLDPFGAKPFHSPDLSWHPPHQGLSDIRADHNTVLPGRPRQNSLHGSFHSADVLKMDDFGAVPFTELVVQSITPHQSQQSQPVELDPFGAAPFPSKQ
# TGFBR2 = test: MIB washout assay; assay type: binding, Human; conditions: H23 cells, 1 μM 4h, MIB pulldown ratio SM1-71/SM1-71-R
# AAK1 = AAK1 (Homo sapiens, UniProt Q2M2I8); test: MIB washout assay; assay type: binding; conditions: H23 cells, 1 μM 4h, MIB pulldown ratio SM1-71/SM1-71-R
# Sequence of AAK1 (Q2M2I8 whole entry): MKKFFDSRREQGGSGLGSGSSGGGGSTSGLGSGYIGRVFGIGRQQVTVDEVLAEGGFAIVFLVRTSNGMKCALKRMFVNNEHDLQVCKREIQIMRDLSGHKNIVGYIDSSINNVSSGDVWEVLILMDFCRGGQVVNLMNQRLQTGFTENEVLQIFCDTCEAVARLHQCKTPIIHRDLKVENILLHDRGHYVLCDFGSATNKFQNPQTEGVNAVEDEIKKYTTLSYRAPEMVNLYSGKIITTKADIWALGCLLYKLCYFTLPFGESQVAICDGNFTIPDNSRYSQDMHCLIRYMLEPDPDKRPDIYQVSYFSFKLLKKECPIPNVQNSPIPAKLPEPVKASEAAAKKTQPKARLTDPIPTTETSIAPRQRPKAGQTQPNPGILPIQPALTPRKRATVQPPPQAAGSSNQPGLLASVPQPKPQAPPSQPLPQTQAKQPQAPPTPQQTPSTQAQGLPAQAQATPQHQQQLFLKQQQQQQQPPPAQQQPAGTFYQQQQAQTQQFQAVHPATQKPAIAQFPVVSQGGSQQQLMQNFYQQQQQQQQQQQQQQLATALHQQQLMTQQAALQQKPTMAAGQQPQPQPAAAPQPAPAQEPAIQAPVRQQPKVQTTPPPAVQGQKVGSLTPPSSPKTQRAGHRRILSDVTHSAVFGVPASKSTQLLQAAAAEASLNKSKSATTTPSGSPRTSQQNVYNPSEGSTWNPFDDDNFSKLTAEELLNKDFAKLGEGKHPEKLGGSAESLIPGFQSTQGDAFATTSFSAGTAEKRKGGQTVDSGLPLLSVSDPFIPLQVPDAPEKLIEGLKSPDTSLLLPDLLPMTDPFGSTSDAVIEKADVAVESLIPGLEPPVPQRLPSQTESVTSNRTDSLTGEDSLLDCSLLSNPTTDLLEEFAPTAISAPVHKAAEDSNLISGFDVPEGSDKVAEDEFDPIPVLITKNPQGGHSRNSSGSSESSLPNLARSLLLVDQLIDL
# LIMK1 = LIMK1 (Homo sapiens, UniProt P53667); test: MIB dose-dependent kinase inhibition assay; assay type: binding; conditions: read-out: IC50 in the MIB assay, H23 cell lysate, overnight 4°C
# Sequence of LIMK1 (P53667 whole entry): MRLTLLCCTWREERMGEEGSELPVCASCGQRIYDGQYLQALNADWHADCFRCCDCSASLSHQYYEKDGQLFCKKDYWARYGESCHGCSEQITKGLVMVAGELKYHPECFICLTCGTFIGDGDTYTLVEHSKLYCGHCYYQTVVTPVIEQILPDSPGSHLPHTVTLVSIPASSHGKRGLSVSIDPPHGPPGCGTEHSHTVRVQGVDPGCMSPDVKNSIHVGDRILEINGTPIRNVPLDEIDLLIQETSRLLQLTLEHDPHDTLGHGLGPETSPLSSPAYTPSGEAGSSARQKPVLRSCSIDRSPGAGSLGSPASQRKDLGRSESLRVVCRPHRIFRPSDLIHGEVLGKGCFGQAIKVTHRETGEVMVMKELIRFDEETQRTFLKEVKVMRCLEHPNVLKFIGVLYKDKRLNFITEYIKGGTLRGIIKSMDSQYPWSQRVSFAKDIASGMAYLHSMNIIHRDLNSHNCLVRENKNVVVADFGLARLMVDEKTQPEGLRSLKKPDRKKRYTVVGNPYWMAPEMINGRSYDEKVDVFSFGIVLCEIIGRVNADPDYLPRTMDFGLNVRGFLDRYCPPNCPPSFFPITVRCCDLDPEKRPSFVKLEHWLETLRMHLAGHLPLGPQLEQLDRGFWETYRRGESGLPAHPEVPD
# CSNK1G3 = test: MIB washout assay; assay type: binding, Human; conditions: H23 cells, 1 μM 4h, MIB pulldown ratio SM1-71/SM1-71-R
# SRC = SRC (Homo sapiens, UniProt P12931); test: MIB washout assay; assay type: binding; conditions: H23 cells, 1 μM 4h, MIB pulldown ratio SM1-71/SM1-71-R
# Sequence of SRC (P12931 whole entry): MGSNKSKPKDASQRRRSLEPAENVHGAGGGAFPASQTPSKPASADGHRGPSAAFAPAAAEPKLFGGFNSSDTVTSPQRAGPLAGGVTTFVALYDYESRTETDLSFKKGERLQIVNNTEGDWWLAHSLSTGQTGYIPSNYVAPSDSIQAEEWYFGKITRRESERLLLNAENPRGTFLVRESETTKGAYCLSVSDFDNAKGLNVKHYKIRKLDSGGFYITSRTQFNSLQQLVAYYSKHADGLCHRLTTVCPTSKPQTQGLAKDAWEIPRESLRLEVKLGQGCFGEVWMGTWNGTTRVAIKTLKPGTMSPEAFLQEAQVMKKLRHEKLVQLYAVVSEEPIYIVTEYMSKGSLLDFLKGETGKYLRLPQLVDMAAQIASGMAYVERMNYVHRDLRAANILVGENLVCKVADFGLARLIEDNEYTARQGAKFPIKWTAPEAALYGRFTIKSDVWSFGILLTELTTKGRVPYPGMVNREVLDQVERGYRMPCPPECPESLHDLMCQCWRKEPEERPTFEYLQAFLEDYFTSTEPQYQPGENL
# MAP2K7 = MAP2K7 (Homo sapiens, UniProt O14733); test: mass shift assay; assay type: binding; conditions: incubated 4 and 24h
# Sequence of MAP2K7 (O14733 whole entry, species assumed): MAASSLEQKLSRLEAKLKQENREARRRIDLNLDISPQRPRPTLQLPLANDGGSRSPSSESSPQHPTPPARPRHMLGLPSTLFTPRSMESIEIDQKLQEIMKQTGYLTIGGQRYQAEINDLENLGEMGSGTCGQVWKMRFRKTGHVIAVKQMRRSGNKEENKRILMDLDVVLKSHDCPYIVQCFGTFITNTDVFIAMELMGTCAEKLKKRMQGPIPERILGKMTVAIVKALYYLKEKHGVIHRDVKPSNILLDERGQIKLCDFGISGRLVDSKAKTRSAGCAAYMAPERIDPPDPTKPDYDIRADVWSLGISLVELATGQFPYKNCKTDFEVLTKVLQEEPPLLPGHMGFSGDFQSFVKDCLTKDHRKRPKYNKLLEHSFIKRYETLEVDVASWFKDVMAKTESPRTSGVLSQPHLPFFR
# How it was run: as §1
smiles,measurement,setting,value
C=CC(=O)Nc1ccccc1Nc1nc(Nc2ccc(N3CCN(C)CC3)cc2)ncc1Cl [SM1-71],BI-0h,WEE1; 0h post-washout,0.98
same,BI-6h,WEE1; 6h post-washout,0.63
same,BI-0h,CSNK1A1; 0h post-washout,0.91
same,BI-6h,CSNK1A1; 6h post-washout,0.74
same,BI-0h,PRKDC; 0h post-washout,0.76
same,BI-6h,PRKDC; 6h post-washout,0.77
same,BI-0h,DDR1; 0h post-washout,0.68
same,BI-6h,DDR1; 6h post-washout,0.59
same,BI-0h,PKMYT1; 0h post-washout,0.47
same,BI-6h,PKMYT1; 6h post-washout,0.8
same,BI-0h,MAP3K1,0.2
same,BI-0h,TK2; 0h post-washout,0.83
same,BI-6h,TK2; 6h post-washout,0.95
same,BI-0h,EPHA2; 0h post-washout,0.71
same,BI-6h,EPHA2; 6h post-washout,0.49
same,BI-0h,CDK13; 0h post-washout,0.57
same,BI-6h,CDK13; 6h post-washout,0.57
same,BI-0h,MAPK3; 0h post-washout,0.62
same,BI-6h,MAPK3; 6h post-washout,0.54
same,covalent adduct formation (mass shift),MAP2K6,formed covalent adducts
same,growth inhibitory effects,[1]; H23-KRAS^G12C cells (Fig. S2),strong growth inhibitory effects
same,IC50,"[1]; proliferation assays, H23-KRAS^G12C cells (Fig. S2A)",400 nM
same,BI-0h,IGF1R; 0h post-washout,0.45
same,BI-6h,IGF1R; 6h post-washout,0.64
same,growth inhibitory effects,Calu-6-KRAS^Q61K,strong growth inhibitory effects
same,BI-0h,AGK; 0h post-washout,0.66
same,BI-6h,AGK; 6h post-washout,0.5
same,IC50,BMP2K,< 10 nM
same,BI-0h,TGFBR2; 0h post-washout,0.53
same,BI-6h,TGFBR2; 6h post-washout,0.6
same,BI-0h,AAK1; 0h post-washout,0.27
same,BI-6h,AAK1; 6h post-washout,0.32
same,IC50,LIMK1,< 10 nM
same,BI-0h,CSNK1G3; 0h post-washout,0.77
same,BI-6h,CSNK1G3; 6h post-washout,0.75
same,BI-0h,SRC; 0h post-washout,0.19
same,BI-6h,SRC; 6h post-washout,0.13
same,covalent adduct formation (mass shift),MAP2K7,formed covalent adducts
